The text below walks through data of ChEMBL document CHEMBL1765042, “Utilization of nitrophenylphosphates and oxime-based ligation for the development of nanomolar affinity inhibitors of the Yersinia pestis outer protein H (YopH) phosphatase” (J Med Chem, 2011).

Active and inactive are the calls of the source. The calls are words filed in the database; no cut-off is given here.

Data set [1] has as its system Yersinia pestis. Put plainly: Antimicrobial activity against pgm, pla deficient Yersinia pestis CO92 infected in human peripheral blood monocytes assessed as inhibition of intracellular bacterial growth at 10 uM after 16 hrs. In kind it is functional, organism-based.
Data set [2] deals with Secreted effector protein (Yersinia pestis, UniProt O68720). Kind of data set: Inhibition of Yersinia pestis outer protein H expressed in Escherichia coli after 15 to 20 mins. The gist of the method: (§1)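 YopH PTPase domain (residues 164–468) expressed in E. coli. Buffer: 25 mM HEPES pH 7.0–7.6, 50 mM NaCl, 2.5 mM EDTA, 5 mM DTT plus 1 mM fresh DTT, with BSA, no detergent. Inhibitor DMSO dilutions ran 400 to 0.032 μM. Substrate was pNPP (10 mM stock), incubated 25 °C for 15–20 min. pNPP hydrolysis was measured colorimetrically and IC50 came from a Boltzmann sigmoidal fit.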

Data set [3] is described as follows: Inhibition of Variola major virus phosphatase VH1. The method in brief:
(§2)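 Recombinant phosphatases: Variola major VH1, human DUSP-14, and catalytic domains of DUSP-22, PTP1B and LAR. Each was assayed by the same spectrophotometric pNPP hydrolysis method as YopH (HEPES pH 7.0–7.6, NaCl, EDTA, DTT, BSA buffer; 25 °C, 15–20 min). IC50 came from a Boltzmann sigmoidal fit.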

For data set [4], the system named is J774. Kind of data set: Cytotoxicity against mouse J774 cells assessed as cell viability by measuring ATP level at < 100 uM after 40 hrs. In kind it is cell-based. As to conditions: j774, 40 h. The method in brief:
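J774 mouse macrophages, 5 × 10^5 cells/well, in Eagle's MEM with 4 mM L-glutamine, 4500 mg/L glucose and 7.5% FBS, at 37 °C, 5% CO2. Compound was diluted from a 10 mM DMSO stock to final 0.1–100 μM (1% DMSO in all wells) and cells were cultured 40 h. Viability was read as cellular ATP content.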

The target in data set [5] is Secreted effector protein (Yersinia pestis) (UniProt O68720). Put plainly: Inhibition of Yersinia pestis outer protein H expressed in Escherichia coli after 15 to 20 mins in absence of 0.01% TX-100. The gist of the method:
as §1

Data set [6] shares this target. Kind of data set: Inhibition of Yersinia pestis outer protein H expressed in Escherichia coli after 15 to 20 mins in presence of 0.01% TX-100. The gist of the method: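 YopH PTPase domain (residues 164–468, E. coli-expressed) run in a parallel independent pNPP hydrolysis assay with 0.01% Triton X-100 added. Buffer: 25 mM HEPES pH 7.0–7.6, 50 mM NaCl, 2.5 mM EDTA, DTT, BSA. Inhibitor DMSO dilutions ran 400 to 0.032 μM, incubated 25 °C for 15–20 min. IC50 came from a Boltzmann sigmoidal fit.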

The target in data set [7] is Dual specificity protein phosphatase 22 (Homo sapiens, UniProt Q9NRW4). Kind of data set: Inhibition of human DUSP22. The gist of the method:
as §2

The target of data set [8] is Dual specificity protein phosphatase 14 (Homo sapiens, UniProt O95147). Kind of data set: Inhibition of human DUSP14. The method in brief: as §2
Chain of Dual specificity protein phosphatase 14 (O95147 whole entry): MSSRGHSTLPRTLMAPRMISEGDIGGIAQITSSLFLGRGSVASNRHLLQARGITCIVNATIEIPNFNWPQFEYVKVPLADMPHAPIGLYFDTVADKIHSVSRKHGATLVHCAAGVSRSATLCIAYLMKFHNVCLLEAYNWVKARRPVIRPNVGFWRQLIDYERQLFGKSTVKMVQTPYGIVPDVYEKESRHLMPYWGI
The target of data set [9] is Receptor-type tyrosine-protein phosphatase F (Homo sapiens, UniProt P10586). Kind of data set: Inhibition of human leukocyte antigen related phosphatase. The method in brief:
as §2

The target in data set [10] is Tyrosine-protein phosphatase non-receptor type 1 (Homo sapiens, UniProt P18031). Put plainly: Inhibition of human PTP1B. The gist of the method:
as §2

Substrate in data set [11]: NOCc1cc(OP(=O)(O)O)ccc1[N+](=O)[O-]
As to conditions: Yersinia pestis.

Substrate in data set [12]: C/C=N/OCc1cc(OP(=O)(O)O)ccc1[N+](=O)[O-]
The conditions noted are these: Yersinia pestis.

Substrate in data set [13]: O=[N+]([O-])c1ccc(OP(=O)(O)O)cc1
The conditions noted are these: Yersinia pestis.

Substrate in data set [14]: CC(C)(C)c1cc(OP(=O)(O)O)ccc1[N+](=O)[O-]
As to conditions: Yersinia pestis.

Substrate in data set [15]: Cc1cc([N+](=O)[O-])ccc1OP(=O)(O)O
The conditions noted are these: Yersinia pestis.

Substrate in data set [16]: O=[N+]([O-])c1cc(-c2ccccc2)ccc1OP(=O)(O)O
The conditions noted are these: Yersinia pestis.

Substrate in data set [17]: O=[N+]([O-])c1cccc(C2CCCCC2)c1OP(=O)(O)O
The conditions noted are these: Yersinia pestis.

Substrate in data set [18]: O=[N+]([O-])c1ccc(OP(=O)(O)O)c(C2CCCCC2)c1
The conditions noted are these: Yersinia pestis.

Substrate in data set [19]: NOCc1ccc(OP(=O)(O)O)c([N+](=O)[O-])c1
As to conditions: Yersinia pestis.

Substrate in data set [20]: CC(C)(C)c1ccc(OP(=O)(O)O)c([N+](=O)[O-])c1
The conditions noted are these: Yersinia pestis.

Substrate in data set [21]: O=[N+]([O-])c1ccc(OP(=O)(O)O)cc1-c1ccccc1
The conditions noted are these: Yersinia pestis.

Substrate in data set [22]: Cc1cccc([N+](=O)[O-])c1OP(=O)(O)O
The conditions noted are these: Yersinia pestis.

Chain of Dual specificity protein phosphatase 22 (Q9NRW4 whole entry): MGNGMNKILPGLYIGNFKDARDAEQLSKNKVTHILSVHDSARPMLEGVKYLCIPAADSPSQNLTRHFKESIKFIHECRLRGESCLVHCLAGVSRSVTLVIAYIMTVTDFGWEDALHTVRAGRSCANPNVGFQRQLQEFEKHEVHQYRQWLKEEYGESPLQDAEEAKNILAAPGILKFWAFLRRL
Chain of Receptor-type tyrosine-protein phosphatase F (P10586 whole entry): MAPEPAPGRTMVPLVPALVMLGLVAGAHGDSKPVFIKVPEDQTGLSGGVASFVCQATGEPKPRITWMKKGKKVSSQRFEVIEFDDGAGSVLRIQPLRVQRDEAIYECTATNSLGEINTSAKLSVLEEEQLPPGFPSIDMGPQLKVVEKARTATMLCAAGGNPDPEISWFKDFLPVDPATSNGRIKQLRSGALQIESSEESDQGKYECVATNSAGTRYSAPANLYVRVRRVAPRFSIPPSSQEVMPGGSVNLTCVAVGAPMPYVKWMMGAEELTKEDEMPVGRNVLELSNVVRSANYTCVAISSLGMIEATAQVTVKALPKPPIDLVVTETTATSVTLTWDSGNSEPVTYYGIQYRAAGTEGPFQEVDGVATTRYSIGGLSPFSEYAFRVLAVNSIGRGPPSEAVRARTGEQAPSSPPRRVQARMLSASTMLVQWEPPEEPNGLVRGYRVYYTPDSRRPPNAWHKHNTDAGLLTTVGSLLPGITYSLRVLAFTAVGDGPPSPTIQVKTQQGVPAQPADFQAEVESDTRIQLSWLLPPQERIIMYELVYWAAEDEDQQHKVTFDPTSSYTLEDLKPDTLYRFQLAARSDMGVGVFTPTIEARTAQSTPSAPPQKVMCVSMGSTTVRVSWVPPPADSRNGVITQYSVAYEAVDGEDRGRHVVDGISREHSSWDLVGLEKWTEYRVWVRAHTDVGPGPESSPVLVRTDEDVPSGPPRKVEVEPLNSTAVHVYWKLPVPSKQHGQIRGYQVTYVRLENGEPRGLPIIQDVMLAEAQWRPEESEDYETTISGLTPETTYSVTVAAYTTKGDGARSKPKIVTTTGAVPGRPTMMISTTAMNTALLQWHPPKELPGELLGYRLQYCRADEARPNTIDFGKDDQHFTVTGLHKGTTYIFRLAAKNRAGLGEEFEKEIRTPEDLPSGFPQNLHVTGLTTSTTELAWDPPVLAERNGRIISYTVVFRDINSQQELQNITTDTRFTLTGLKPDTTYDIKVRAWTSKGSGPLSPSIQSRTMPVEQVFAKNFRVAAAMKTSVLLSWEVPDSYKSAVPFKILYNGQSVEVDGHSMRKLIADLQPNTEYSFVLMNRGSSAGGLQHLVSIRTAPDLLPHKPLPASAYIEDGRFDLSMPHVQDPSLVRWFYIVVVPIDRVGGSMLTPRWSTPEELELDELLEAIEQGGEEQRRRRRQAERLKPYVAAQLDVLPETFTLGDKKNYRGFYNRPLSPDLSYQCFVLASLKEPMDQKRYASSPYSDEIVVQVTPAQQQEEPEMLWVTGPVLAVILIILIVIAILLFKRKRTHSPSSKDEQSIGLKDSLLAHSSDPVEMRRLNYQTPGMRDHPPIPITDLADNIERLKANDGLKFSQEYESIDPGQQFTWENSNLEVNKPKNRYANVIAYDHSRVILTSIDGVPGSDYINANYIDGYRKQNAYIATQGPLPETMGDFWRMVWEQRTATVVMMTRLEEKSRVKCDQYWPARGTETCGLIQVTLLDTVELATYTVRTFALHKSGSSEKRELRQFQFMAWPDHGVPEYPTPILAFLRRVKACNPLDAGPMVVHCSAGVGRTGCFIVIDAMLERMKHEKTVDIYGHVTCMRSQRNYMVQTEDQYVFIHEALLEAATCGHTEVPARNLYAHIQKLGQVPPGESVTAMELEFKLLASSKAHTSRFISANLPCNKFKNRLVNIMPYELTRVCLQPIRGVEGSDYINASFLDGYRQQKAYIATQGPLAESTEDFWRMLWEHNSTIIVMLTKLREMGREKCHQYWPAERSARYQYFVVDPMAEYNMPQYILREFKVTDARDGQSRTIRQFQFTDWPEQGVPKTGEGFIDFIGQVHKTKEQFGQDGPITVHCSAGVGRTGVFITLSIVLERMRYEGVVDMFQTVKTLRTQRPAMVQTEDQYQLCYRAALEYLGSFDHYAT
Chain of Tyrosine-protein phosphatase non-receptor type 1 (P18031 whole entry): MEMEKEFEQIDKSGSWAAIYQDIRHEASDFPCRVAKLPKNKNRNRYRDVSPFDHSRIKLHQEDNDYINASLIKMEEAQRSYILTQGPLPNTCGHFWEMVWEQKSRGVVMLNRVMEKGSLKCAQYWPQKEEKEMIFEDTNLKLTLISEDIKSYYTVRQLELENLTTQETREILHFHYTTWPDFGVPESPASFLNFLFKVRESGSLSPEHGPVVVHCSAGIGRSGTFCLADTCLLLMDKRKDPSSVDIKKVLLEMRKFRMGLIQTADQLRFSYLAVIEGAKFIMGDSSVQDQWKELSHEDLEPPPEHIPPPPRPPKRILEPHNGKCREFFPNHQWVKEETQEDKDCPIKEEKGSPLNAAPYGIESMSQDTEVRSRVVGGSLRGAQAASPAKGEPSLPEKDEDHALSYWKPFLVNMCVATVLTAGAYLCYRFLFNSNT

Consider GENTAMICIN, for which, in data set [1], the inhibition result is “Active”.

One may read the IC50 as the point on the concentration scale where inhibition reaches its midpoint. A lower IC50 goes with inhibition by little substance. Molecule `O=P(O)(O)C(F)(F)c1cccc(-c2ccc(CO/N=C/c3ccc(CO)o3)cc2)c1` registered a 50% inhibitory concentration (IC50) in data set [2] of 730 nM.

`O=C(O)c1ccc(/C=N/OCc2ccc(-c3cccc(C(F)(F)P(=O)(O)O)c3)cc2)o1`: the inhibition result in data set [1], in [5] and in data set [6] was “Active” throughout. For the same molecule, the IC50 is over 400000 nM in data set [3]; 190 nM in data set [2]; over 400000 nM in [7]; over 400000 nM in data set [8]; over 400000 nM in [9]; 2230 nM in [10]. Moreover, the Activity result in data set [4] is on record as “Non-toxic”.

Molecule `Cc1ccc(/C=N/OCc2ccc(-c3cccc(C(F)(F)P(=O)(O)O)c3)cc2)o1` came in with an IC50 in [2] of 910 nM.

`O=P(O)(O)C(F)(F)c1cccc(-c2ccc(CO/N=C/c3ccoc3)cc2)c1` displayed an IC50 in data set [2] of 3690 nM.

Take `O=P(O)(O)C(F)(F)c1cccc(-c2ccc(CO/N=C/c3ccco3)cc2)c1`: the midpoint of inhibition in data set [2], the IC50, lay at 1200 nM.

B1: Secreted effector protein (Yersinia pestis), O68720 (protein)
chain: MNLSLSDLHRQVSRLVQQESGDCTGKLRGNVAANKETTFQGLTIASGARESEKVFAQTVLSHVANVVLTQEDTAKLLQSTVKHNLNNYDLRSVGNGNSVLVSLRSDQMTLQDAKVLLEAALRQESGARGHVSSHSHSALHAPGTPVREGLRSHLDPRTPPLPPRERPHTSGHHGAGEARATAPSTVSPYGPEARAELSSRLTTLRNTLAPATNDPRYLQACGGEKLNRFRDIQCCRQTAVRADLNANYIQVGNTRTIACQYPLQSQLESHFRMLAENRTPVLAVLASSSEIANQRFGMPDYFRQSGTYGSITVESKMTQQVGLGDGIMADMYTLTIREAGQKTISVPVVHVGNWPDQTAVSSEVTKALASLVDQTAETKRNMYESKGSSAVGDDSKLRPVIHCRAGVGRTAQLIGAMCMNDSRNSQLSVEDMVSQMRVQRNGIMVQKDEQLDVLIKLAEGQGRPLLNS
For orientation: Km means the concentration of substrate that gives half-maximal velocity. On to B1, for which the Km in data set [11] was 410 µM; in data set [12], 170 µM; in data set [13], 600 µM; in [14], 1140 µM; in data set [15], 650 µM; in data set [16], 150 µM. In addition, the Km result in [17] is “Not Active”; in [18], 260 µM; in data set [19] it was 1130 µM; in data set [20], 470 µM; in [21] it was 80 µM; in data set [22], “Not Active”.
